The source made the active and inactive calls. The rule behind the calls is not given here.
Tests used:
Mus musculus = assay: Induction of HO1 […] expression in Nrf2-knock out C57BL/6 mouse liver at 500 mg/kg, ip measured after 8 hrs by immunoblot analysis
RAW264.7 [1] = assay: Antiinflammatory activity in mouse RAW264.7 cells assessed as inhibition of LPS-induced nitric oxide production after 24 hrs by Griess method; format: functional, cell-based; conditions: RAW264.7, 24 h
[2] = molecular target: T1, Nuclear factor erythroid 2-related factor 2 (Mus musculus) (UniProt Q60795); assay: Induction of Nrf2-mediated CAT mRNA expression in mouse RAW264.7 cells at 100 uM after 20 hrs by quantitative RT-PCR analysis relative to control; format: cell-based
T1 sequence (whole entry): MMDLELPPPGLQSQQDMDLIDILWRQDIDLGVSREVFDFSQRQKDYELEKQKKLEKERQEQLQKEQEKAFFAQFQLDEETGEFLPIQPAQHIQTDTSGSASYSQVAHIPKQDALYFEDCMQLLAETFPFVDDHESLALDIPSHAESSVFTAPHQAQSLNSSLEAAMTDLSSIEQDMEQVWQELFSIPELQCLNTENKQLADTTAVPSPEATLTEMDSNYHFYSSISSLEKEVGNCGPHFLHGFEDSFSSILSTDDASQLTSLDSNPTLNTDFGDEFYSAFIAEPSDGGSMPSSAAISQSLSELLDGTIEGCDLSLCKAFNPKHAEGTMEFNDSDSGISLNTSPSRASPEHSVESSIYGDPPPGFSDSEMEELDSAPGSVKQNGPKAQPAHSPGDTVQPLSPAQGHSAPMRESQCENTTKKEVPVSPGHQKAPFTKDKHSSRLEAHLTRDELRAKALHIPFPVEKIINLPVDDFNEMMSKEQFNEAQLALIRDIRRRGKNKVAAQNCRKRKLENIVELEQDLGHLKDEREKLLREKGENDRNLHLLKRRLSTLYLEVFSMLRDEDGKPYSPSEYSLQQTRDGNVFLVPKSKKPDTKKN

RAW264.7 [3] = assay: Antioxidant activity in mouse RAW264.7 cells assessed as induction of HO1 expression at 100 uM after 6 hrs by immunoblot analysis; format: functional, cell-based
[4] = molecular target: T1, Nuclear factor erythroid 2-related factor 2 (Mus musculus); assay: Induction of nuclear translocation of Nrf2 in mouse RAW264.7 cells assessed as decrease in cytoplasmic fraction at 50 uM after 1 hr; format: cell-based
In short: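 RAW 264.7 macrophages treated with 50 or 100 μM compound for various times (1–4 h window examined). Cytoplasmic and nuclear fractions were separated and probed for Nrf2 by immunoblot. Translocation was scored as loss of cytoplasmic Nrf2 and nuclear accumulation relative to DMSO control.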

[5] = test system: Peritoneal macrophage cell; assay: Induction of HO1 […] expression in Nrf2-knockout mouse primary peritoneal macrophages at 5 to 100 uM after 48 hrs by immunoblot analysis; format: functional, cell-based
RAW264.7 [6] = assay: Antioxidant activity in mouse RAW264.7 cells assessed as induction of HO1 expression at 10 to 100 uM by immunoblot analysis; format: functional, cell-based; conditions: TDE = time-dependent effect
RAW264.7 [7] = assay: Antiinflammatory activity in mouse RAW264.7 cells assessed as inhibition of LPS-induced iNOS protein expression at 100 uM after 4 hrs by immunoblot analysis
RAW264.7 [8] = assay: Antiinflammatory activity in mouse RAW264.7 cells assessed as inhibition of LPS-induced iNOS protein expression at 50 to 100 uM by immunoblot analysis; format: functional, cell-based; conditions: TDE = time-dependent effect
RAW264.7 [9] = assay: Antioxidant activity in LPS-stimulated mouse RAW264.7 cells assessed as induction of HO-1 protein expression at 100 uM after 24 hrs by immunoblot analysis; format: functional, cell-based
RAW264.7 [10] = assay: Antioxidant activity in mouse RAW264.7 cells assessed as induction of HO1 expression at 100 uM after 72 hrs by immunoblot analysis; format: functional, cell-based
[11] = molecular target: T1, Nuclear factor erythroid 2-related factor 2 (Mus musculus); assay: Induction of Nrf2-mediated CAT mRNA expression in mouse RAW264.7 cells at 100 uM after 4 to 24 hrs by quantitative RT-PCR analysis relative to control; format: cell-based
RAW264.7 [12] = assay: Antioxidant activity in LPS-stimulated mouse RAW264.7 cells assessed as induction of HO-1 mRNA expression at 100 uM after 24 hrs by RT-PCR analysis; format: functional, cell-based
RAW264.7 [13] = assay: Cytotoxicity against mouse RAW264.7 cells at 100 uM after 8 hrs by MTT assay; format: cell-based; conditions: raw264.7, 8 h
RAW264.7 [14] = assay: Antioxidant activity in LPS-stimulated mouse RAW264.7 cells assessed as induction of HO-1 […] expression after 24 hrs by immunoblot analysis; format: functional, cell-based
[15] = molecular target: T1, Nuclear factor erythroid 2-related factor 2 (Mus musculus); assay: Induction of Nrf2-mediated CAT mRNA expression in mouse RAW264.7 cells at 100 uM after 16 hrs by quantitative RT-PCR analysis relative to control; format: cell-based
RAW264.7 [16] = assay: Antiinflammatory activity in mouse RAW264.7 cells assessed as inhibition of LPS-induced nitric oxide production at 50 to 100 uM after 24 hrs by Griess method; format: functional; set-up: scale not given: the % may be the effect or the level left
RAW264.7 [17] = assay: Antioxidant activity in LPS-stimulated mouse RAW264.7 cells assessed as induction of HO-1 mRNA expression at 50 uM after 24 hrs by RT-PCR analysis; format: functional, cell-based
[18] = molecular target: T1, Nuclear factor erythroid 2-related factor 2 (Mus musculus); assay: Induction of Nrf2-mediated GR mRNA expression in mouse RAW264.7 cells at 100 uM after 24 hrs by quantitative RT-PCR analysis relative to control; format: cell-based
RAW264.7 [19] = assay: Antioxidant activity in LPS-stimulated mouse RAW264.7 cells assessed as induction of HO-1 mRNA expression at 100 uM after 4 hrs by RT-PCR analysis; format: functional, cell-based
[20] = Solubility of the compound in DMSO; format: physicochemical
RAW264.7 [21] = assay: Antioxidant activity in LPS-stimulated mouse RAW264.7 cells assessed as induction of HO-1 mRNA expression at 100 uM after 20 hrs by RT-PCR analysis relative to control; format: functional
RAW264.7 [22] = assay: Cytotoxicity against mouse RAW264.7 cells at 1000 uM after 24 hrs by MTT assay; format: cell-based; conditions: raw264.7, 24 h
RAW264.7 [23] = assay: Antioxidant activity in mouse RAW264.7 cells assessed as induction of HO1 expression at 100 uM after 24 hrs by immunoblot analysis; format: functional, cell-based
[24] = molecular target: T1, Nuclear factor erythroid 2-related factor 2 (Mus musculus); assay: Induction of Nrf2-mediated NQO1 mRNA expression in mouse RAW264.7 cells at 100 uM after 16 to 20 hrs by quantitative RT-PCR analysis relative to control; format: cell-based

IC50 (RAW264.7 [1]): 53.3 µM
fold change (FC) [2]: 3.5
Activity [4]: Active
Activity [11]: Active
fold change (FC) [15]: 1.7
Activity [18]: inactive
solubility [20]: soluble
Activity [24]: Active
SMILES: CC1(C)[C@@H](O)CC[C@]2(C)C3=C(CC[C@@H]12)[C@@]1(C)CC[C@@]2(C)CC[C@@](C)(C(=O)O)C[C@H]2[C@]1(C)CC3 [BRYONOLIC ACID]
Activity (Mus musculus): inactive
Activity (RAW264.7 [3]): Active
Activity [5]: inactive
Activity (RAW264.7 [6]): tde
Activity (RAW264.7 [7]): Active
Activity (RAW264.7 [8]): tde
Activity (RAW264.7 [9]): Active
Activity (RAW264.7 [10]): inactive
Activity (RAW264.7 [12]): Active
Activity (RAW264.7 [13]): Non-toxic
Activity (RAW264.7 [14]): Dose-dependent effect
Activity (RAW264.7 [16]): 72%
Activity (RAW264.7 [17]): Active
Activity (RAW264.7 [19]): Active
fold change (FC) (RAW264.7 [21]): 11.3
Activity (RAW264.7 [22]): Toxic
Activity (RAW264.7 [23]): Active

From ChEMBL document CHEMBL2034960, “Bryonolic acid transcriptional control of anti-inflammatory and antioxidant genes in macrophages in vitro and in vivo” (J Nat Prod, 2012)
